Test results: paper PMC3171643 (ACS combinatorial science, 2011)

Key:
[1] = target: GST-Cn (catalytic domain of human Cn) (Homo sapiens, UniProt Q08209); format: binding; details: Cn 5 μM, TMR-labeled peptide 100 nM
Procedure, shortened: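 Human Cn catalytic domain as a GST fusion, expressed in E. coli BL21 and glutathione-Sepharose purified. Single-bead-released TAMRA-labeled cyclic peptide (100 nM) was incubated with 5 μM GST-Cn for 2 h at room temperature in 20 mM HEPES pH 7.4, 150 mM NaCl, 2 mM magnesium acetate, 0.1% BSA. Anisotropy was read at ex 545/em 585 nm and expressed as % increase over the peptide without Cn.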

Cn = details: cited from earlier work
[2] = target: Calcineurin (Homo sapiens) (UniProt Q08209); details: cited from earlier work

With CN(C)c1ccc2c(-c3ccccc3C(=O)[O-])c3ccc(N(C)C)cc3[o+]c2c1 [free TMR, tetramethylrhodamine] the “percentage of FA increase (relative to the control without Cn)” value [1] was “less than 20%”.

In the case of MAPGHPVIVITGPHEE, the Kd (Cn; VIVIT peptide binding to Cn) is listed as 500 nM and the “fold higher affinity for Cn than the native sequence” value (Cn) is listed as 50 fold.

In the case of VIVIT peptide, the Kd [2] is listed as 500 nM.
